Test results from ChEMBL document CHEMBL1126111, “Potential antitumor agents. 21. Structure determination and antitumor activity of imidazo[2,1-b]thiazole guanylhydrazones” (1992).

Tests used:
Format in all cases: functional
Details in all cases: route intraperitoneal
Mus musculus [1] = test: Antitumor activity in mice bearing Ehrlich ascites tumor cells at 100 mg/kg ip
How it was run: (§1)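 Female Swiss mice (average weight 21 ± 1 g), groups of eight, implanted with 10^6 Ehrlich ascites tumor cells from donor mice; single ip dose in DMSO given 24 h later, starting at 100 mg/kg, repeated at lower doses in new groups if active. Deaths followed for 60 days; % T/C = mean survival time treated vs vehicle controls (10 mice).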

Mus musculus [2] = test: Antitumor activity in mice bearing Ehrlich ascites tumor cells at 12.5 mg/kg ip; how it was run: as §1
Mus musculus [3] = test: Antitumor activity in mice bearing Ehrlich ascites tumor cells at 50 mg/kg ip; how it was run: as §1
Mus musculus [4] = test: Antitumor activity in mice bearing Ehrlich ascites tumor cells at 25 mg/kg ip; how it was run: as §1

Question: Which T/C (Mus musculus [1]) does the source give for Cl.N=C(N)N/N=C/c1c(Cl)nc2n1CCS2 here?
Answer: 180%

Question: Which T/C (Mus musculus [1]) does the source give for O=c1[nH]cc(F)c(=O)[nH]1 [FLUOROURACIL] here?
Answer: 180%

Question: With Cl.N=C(N)N/N=C/c1c(-c2ccc(Cl)cc2)nc2sccn12 as the compound, how does the T/C (Mus musculus [2]) read?
Answer: 190%

Question: Which T/C (Mus musculus [1]) does the source give for Cc1nc2sccn2c1/C=N/N=C(N)N.Cl here?
Answer: 100%

Question: For Cl.N=C(N)N/N=C/c1c(-c2ccccc2)nc2n1CCS2, which T/C (Mus musculus [3]) is on record?
Answer: 100%

Question: Cc1ccc(-c2nc3n(c2/C=N/N=C(N)N)CCS3)cc1.Cl was tested. Which T/C (Mus musculus [3]) did it give?
Answer: 100%

Question: How did the T/C (Mus musculus [3]) turn out when Cl.N=C(N)N/N=C/c1c(-c2ccccc2)nc2sccn12 was run?
Answer: 120%

Question: For Cl.N=C(N)N/N=C/c1c(Cl)nc2sccn12, which T/C (Mus musculus [3]) is on record?
Answer: 200%

Question: With Cc1nc2n(c1/C=N/N=C(N)N)CCS2.Cl as the compound, how does the T/C (Mus musculus [3]) read?
Answer: 100%

Question: Which T/C (Mus musculus [4]) does the source give for Cc1ccc(-c2nc3sccn3c2/C=N/N=C(N)N)cc1.Cl here?
Answer: 110%
